Usually IC50 stands for the midpoint of a concentration-inhibition curve.

In ChEMBL document CHEMBL2086222, “Bioassay-guided isolation of prenylated xanthones and polycyclic acylphloroglucinols from the leaves of Garcinia nujiangensis” (J Nat Prod, 2012) one finds Activity and IC50 data, which are given here for 5 compounds.

Active and inactive are the calls of the source. The calls are words filed in the database; no cut-off is given here.

The test system of data set [1] is U-87MG ATCC. The experiment in a line: Cytotoxicity against human U87 cells assessed as reduction in cell viability at 5 to 40 uM after 72 hrs by MTT assay. Type of data set: functional, cell-based. The essentials:
(§1)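 Cells in RPMI 1640, DMEM or DMEM/F12 with 10% FBS, 37 °C, 5% CO2. Plated at 5 × 10^3 cells/well and attached overnight. Exposed 72 h to 5, 10, 20 or 40 μM from DMSO stocks diluted in medium. MTT (5 mg/mL stock in PBS) added for 4 h at 37 °C, formazan dissolved in DMSO, A490 read. Untreated cells taken as 100%.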

For data set [2], the system named is SMMC-7721. Kind of data set: Cytotoxicity against human SMMC7721 cells assessed as reduction in cell viability at 5 to 40 uM after 72 hrs by MTT assay. In kind it is functional, cell-based. In short, it runs like this:
as §1
On the technique in general: Tetrazolium assays rely on reduction of a dye to a coloured formazan, in cell work by metabolically active cells.

Data set [3] is described as follows: Cytotoxicity against human MIHA cells assessed as reduction in cell viability at 5 to 40 uM after 72 hrs by MTT assay. Type of data set: cell-based. The essentials: as §1
The subject of data set [4] is A-375. Kind of data set: Cytotoxicity against human A375 cells assessed as reduction in cell viability at 5 to 40 uM after 72 hrs by MTT assay. Type of data set: functional, cell-based. In short, it runs like this: as §1
The test system of data set [5] is A549. Kind of data set: Cytotoxicity against human A549 cells assessed as reduction in cell viability at 5 to 40 uM after 72 hrs by MTT assay. In kind it is functional, cell-based. In short, it runs like this:
as §1

The subject of data set [6] is AGS. The experiment in a line: Cytotoxicity against human AGS cells assessed as reduction in cell viability at 5 to 40 uM after 72 hrs by MTT assay. In kind it is functional, cell-based. The essentials: as §1
Data set [7] concerns PANC-1. Kind of data set: Cytotoxicity against human PANC1 cells assessed as reduction in cell viability at 5 to 40 uM after 72 hrs by MTT assay. Type of data set: functional, cell-based. The essentials: as §1
Data set [8] has as its system MDA-MB-231. The experiment in a line: Cytotoxicity against human MDA-MB-231 cells assessed as reduction in cell viability at 5 to 40 uM after 72 hrs by MTT assay. In kind it is functional, cell-based. In short, it runs like this: as §1
The test system of data set [9] is NCI-H2126. Kind of data set: Cytotoxicity against human NCI-H2126 cells assessed as reduction in cell viability at 5 to 40 uM after 72 hrs by MTT assay. In kind it is functional, cell-based. The essentials: as §1
Data set [10] relates to HepG2. Kind of data set: Cytotoxicity against human HepG2 cells assessed as reduction in cell viability at 5 to 40 uM after 72 hrs by MTT assay. In kind it is functional, cell-based. The essentials:
as §1

Data set [11] concerns MCF7. Kind of data set: Cytotoxicity against human MCF7 cells assessed as reduction in cell viability at 5 to 40 uM after 72 hrs by MTT assay. In kind it is functional, cell-based. The essentials:
as §1

The subject of data set [12] is BXPC-3. Kind of data set: Cytotoxicity against human BxPC3 cells assessed as reduction in cell viability at 5 to 40 uM after 72 hrs by MTT assay. In kind it is functional, cell-based. In short, it runs like this:
as §1

Data set [13] concerns BXPC-3. Kind of data set: Cytotoxicity against human BxPC3 cells assessed as reduction in cell viability after 72 hrs by MTT assay. Type of data set: functional, cell-based. Particulars: BXPC-3, 72 h. In short, it runs like this:
as §1

Data set [14] concerns AGS. Kind of data set: Cytotoxicity against human AGS cells assessed as reduction in cell viability after 72 hrs by MTT assay. In kind it is functional, cell-based. The essentials:
as §1

For data set [15], the system named is PANC-1. Kind of data set: Cytotoxicity against human PANC1 cells assessed as reduction in cell viability after 72 hrs by MTT assay. Particulars: PANC-1, 72 h. In kind it is functional, cell-based. The essentials: as §1
The test system of data set [16] is A549. Kind of data set: Cytotoxicity against human A549 cells assessed as reduction in cell viability after 72 hrs by MTT assay. Type of data set: functional, cell-based. Particulars: A549, 72 h. In short, it runs like this: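 Human lung line cultured in RPMI 1640, DMEM or DMEM/F12 with 10% FBS at 37 °C, 5% CO2. 5 × 10^3 cells/well plated and left to attach overnight. Compound taken from DMSO stock, diluted in medium, tested at 5, 10, 20 and 40 μM for 72 h. MTT (5 mg/mL stock) added for 4 h at 37 °C. Formazan dissolved in DMSO, absorbance read at 490 nm. Untreated cells set as 100%.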

The test system of data set [17] is A-375. The experiment in a line: Cytotoxicity against human A375 cells assessed as reduction in cell viability after 72 hrs by MTT assay. Type of data set: functional, cell-based. Particulars: A-375, 72 h. The essentials:
as §1

Data set [18] has as its system NCI-H2126. Kind of data set: Cytotoxicity against human NCI-H2126 cells assessed as reduction in cell viability after 72 hrs by MTT assay. Type of data set: functional, cell-based. Particulars: NCI-H2126, 72 h. The essentials: as §1
For data set [19], the system named is SMMC-7721. The experiment in a line: Cytotoxicity against human SMMC7721 cells assessed as reduction in cell viability after 72 hrs by MTT assay. In kind it is functional, cell-based. Particulars: SMMC-7721, 72 h. In short, it runs like this:
as §1

For the compound `C=C(C)CCC(C[C@]12C[C@H](CC=C(C)C)C(C)(C)[C@@]3(C[C@@H](C(C)(C)O)OC3=C(C(=O)c3ccc(O)c(O)c3)C1=O)C2=O)C(=C)C` (relative stereo), the outcome in data set [1], in data set [2], in data set [4], in [5], in [6] and in data set [7] was Active. Besides, the result in data set [8], in [9], in data set [10], in data set [11] and in data set [12] was Active. In data set [3], the Activity result is “Non-toxic”.
As to `C=C(C)CC[C@@H]1C[C@]23C[C@H](CC=C(C)C)C(C)(C)[C@](CC=C(C)C)(C(=O)C(C(=O)c4ccc(O)c(O)c4)=C2OC1(C)C)C3=O` [CYCLOXANTHOCHYMOL], the outcome in data set [1], in data set [2], in data set [4], in data set [5], in data set [6] and in data set [7] was Active. Also, the outcome in data set [8], in data set [9], in data set [10], in [11] and in data set [12] was Active. For the same compound, the Activity result in data set [3] is listed as “Non-toxic”.
`CC(=O)O[C@H]1C(=O)[C@@]2(C)[C@H]([C@H](OC(=O)c3ccccc3)[C@]3(O)C[C@H](OC(=O)[C@H](O)[C@@H](NC(=O)c4ccccc4)c4ccccc4)C(C)=C1C3(C)C)[C@]1(OC(C)=O)CO[C@@H]1C[C@@H]2O` [PACLITAXEL]: the IC50 in [13] was determined as 90 nM; in data set [14], 1600 nM; in [15] it was 260 nM; in [16], 720 nM; in data set [17] it was 9.2 nM; in data set [18] it was 2500 nM. For the same compound, the IC50 in data set [19] was determined as 150 nM.
For the compound `CC(C)=CC[C@H]1C[C@@]23C[C@@H](CC=C(C)C)C(C)(C)[C@@](CC=C(C)C)(C(=O)C(C(=O)c4ccc(O)c(O)c4)=C2OC1(C)C)C3=O` [CAMBOGIN], the outcome in [1], in data set [2], in [4], in [5], in [6] and in data set [7] was Active. Besides, the result in data set [8], in [9], in data set [10], in data set [11] and in data set [12] was Active. Also, in data set [3], the Activity result is recorded as “Non-toxic”.
On to `C=C(C)CCC(C[C@]12C[C@@H]3[C@H](C=C(C)C)[C@](C(=O)c4ccc(O)c(O)c4)(C1=O)C(=O)[C@](CC=C(C)C)(C2=O)C3(C)C)C(=C)C` (stereo not given in full), for which the result in data set [1], in data set [2], in data set [4], in data set [5], in [6] and in data set [7] was Active. The outcome in data set [8], in data set [9], in data set [10], in [11] and in data set [12] was Active. Also, the Activity entry in data set [3] is listed as “Non-toxic”.
